# Source: PubChem BioAssay (Broad Institute)
# PglD inh: blocks C. jejuni PglD acetyltransferase activity; AID 602405; purified PglD enzyme, DTNB colorimetric CoA detection; inhibition, % at 12.5 µM; 360,000 compounds, 0.098% hits; in the data active = inhibition above about 16%, passing the limit was not always enough; inconclusive = no clear call, values can overlap the other calls
# Cneo AK release: causes C. neoformans cell lysis; 360,000 compounds, 0.2% hits; lysis activity, % at 15 µM; adenylate kinase release luminescence, 4 h; normalised: neutral wells 0, clomiphene wells 100; AID 651654;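 active = mean lysis activity across replicates of at least 80%, whatever share of replicates individually reach that level; inactive = mean lysis activity below 80%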
#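 Signal: Adenylate kinase release luminescence | Assay system: Log-phase Cryptococcus neoformans yeast cells | Input: Cells at 5 × 10^6 per mL | Buffer or medium: Fresh YPD growth medium | Compound: Single dose | Schedule: Static 4 h at 37 °C with compound, 1 h detection | Controls: Clomiphene | Read-out: Luminescence rise reflecting yeast cell lysis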
# RAD52 inh: inhibitors of human RAD52 DNA annealing | P43351 | recombinant RAD52 DNA annealing, FRET fluorescence | inhibition, % at 18.7 µM | 360,000 compounds, 0.46% hits;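 active = every replicate showing at least 50% inhibition; inconclusive = mean inhibition at least 50% but not in every replicate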
# Target sequence (P43351 whole entry, looked up): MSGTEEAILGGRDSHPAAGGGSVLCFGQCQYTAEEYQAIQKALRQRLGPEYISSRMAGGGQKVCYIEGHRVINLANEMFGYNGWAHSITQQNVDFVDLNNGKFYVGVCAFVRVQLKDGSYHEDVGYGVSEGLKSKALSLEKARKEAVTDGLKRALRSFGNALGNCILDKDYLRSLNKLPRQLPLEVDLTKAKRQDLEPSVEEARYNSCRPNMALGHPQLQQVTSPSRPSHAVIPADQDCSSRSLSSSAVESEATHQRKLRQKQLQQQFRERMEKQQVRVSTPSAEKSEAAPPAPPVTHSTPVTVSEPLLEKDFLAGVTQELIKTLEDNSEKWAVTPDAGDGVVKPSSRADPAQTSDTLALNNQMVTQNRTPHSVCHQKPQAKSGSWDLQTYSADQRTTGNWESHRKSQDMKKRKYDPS
# RAD54 inh: inhibitors of human RAD54 branch migration; Q92698; RAD54 Holliday junction branch migration, FAM/BHQ fluorescence; inhibition, % at 10.4 µM; 360,000 compounds, 0.14% hits; AID 602329;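 active = mean normalized replicate activity at least 40 and at least half of replicates scoring 40 or more; inconclusive = only one of the two criteria met; inactive = mean below 40 and under half of replicates reaching 40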;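 also: 0% = median of neutral control wells and 100% = median of positive control wells; inhibitors cause a drop in the FAM fluorescence signal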
# Ecoli rRNA inh: inhibitors of bacterial rRNA selective over humanized ribosomes. E. coli WT GFP vs humanized-ribosome RFP mutants, fluorescence, 24 h; active compounds read low; DMSO median 0, no signal -100. GFP signal change (wild-type ribosome), % (no concentration beside the values). 350,000 compounds, 1.6% hits;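 active = significant combined selectivity score with lowered wild-type GFP, culture density cut under 30%, mutant RFP and density less affected; inactive = any of these conditions unmet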
# AID977621: wild-type E. coli growth inhibition versus H69 humanized strain – H69 mutant RFP, wild-type GFP, cherry-pick, dose response. 1,900 tested, under 10 active. shares compounds with Ecoli rRNA inh. activity change, negative = inhibition at 50 µM. fluorescence, 24 h;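 active = Wild-type ribosome reporter drop at least double the humanized mutant ribosome reporter drop, growth loss under a set limit; inconclusive = no clear call, values can overlap the other calls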;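 also: wild-type GFP and H69 mutant RFP strains grown together 50/50 in each well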
# AID977628: growth of wild-type and h24-humanized E. coli strains – h24 mutant RFP vs wild-type GFP, cherry-pick, dose response. 1,900 tested, under 10 active. shares compounds with Ecoli rRNA inh. activity change, negative = inhibition at 50 µM. E. coli WT GFP strain growth, fluorescence, 24 h;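 active = compound lowering the normal-ribosome reporter at least twice as much as the humanized-ribosome reporter, growth loss under a set limit; inconclusive = no clear call, values can overlap the other calls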;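 also: wild-type GFP and h24 humanized RFP strains co-cultured 1 to 1 per well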
# Starred values were filed as active, the others as inactive; ? = inconclusive; · = not tested or not shown. Rows were chosen to be rich in hits. Some 1.9% of all compounds tested hit in one or more screens of this group.
SMILES,PglD inh,Cneo AK release,RAD52 inh,RAD54 inh,Ecoli rRNA inh,AID977621,AID977628
COc1ccc2c3c([nH]c2c1)[C@H](CO)N(C(=O)Nc1ccc(F)cc1)CC31CCN(S(=O)(=O)c2cccc(F)c2)CC1,·,·,8,·,0,·,·
C/C=C/c1ccc([C@@H]2[C@@H](CO)N(CCC(F)(F)F)C23CN(C(C)=O)C3)cc1,·,·,-1,·,1,·,·
Cc1cccc(NC(=O)c2sc3nc(-c4ccccc4)cn3c2C)n1,-1,1,-35,1,-18*,-12,·
Cc1ccc(OCC(O)CN2CCN(c3ccccn3)CC2)c(C)c1 (stereo not given),·,·,0,·,-17*,·,?
COC(=O)c1ccc2nc(-c3ccco3)c(Cc3ccc(C)cc3)n2c1,1,6,-41,-9,-29*,-6.3,?
O=C(COc1cccc2c1CCN(Cc1ccccc1F)C2=O)N1CCCCC1,·,·,-7,·,-39*,·,?
COc1ccc2c3c([nH]c2c1)[C@@H](CO)N(C(=O)Nc1ccc(F)cc1)CC31CN(C(=O)Nc2ccc3c(c2)OCO3)C1,·,·,3,·,-1,·,·
COc1cc(OC)cc(-c2nc3ccccc3c(=O)n2OC(=O)c2ccc(C)c(C)c2)c1,·,·,-13,·,-22*,-8.3,-3.7
O=C(O)c1cc2ccc3ccccc3c2[nH]1,·,·,-13,·,-26*,-5.3,·
COc1ccc2c3c(n(C)c2c1)[C@@H](CO)N(C(=O)NC1CCCC1)CC31CN(C)C1,·,·,·,·,2,·,·
Cc1noc(C)c1NC(=O)Nc1ccc2c(c1)C(=O)N([C@@H](C)CO)C[C@@H](C)[C@@H](CN(C)C(=O)Nc1ccc3c(c1)OCO3)OCCCC[C@@H](C)O2,4,1,6,1,-1,-0.24,?
C[C@H]1CN([C@@H](C)CO)C(=O)Cc2cc(NC(=O)Nc3cccc4ccccc34)ccc2O[C@H]1CN(C)Cc1ccc2c(c1)OCO2,-3,-1,23,15,-5,·,·
CC(=O)c1cccc(NC(=O)c2ccc([N+](=O)[O-])o2)c1,-1,4,-9,-2,·,·,·
COc1ccc(NC(=O)Nc2ccc3c(c2)C(=O)N([C@@H](C)CO)C[C@H](C)[C@H](CN(C)C(=O)NC(C)C)OCCCC[C@@H](C)O3)cc1,·,·,10,·,4,·,·
CC(C)(C)C1CCC(C(=O)OCC(=O)N2CCN(C(=O)c3ccco3)CC2)CC1 (stereo not given),5,-1,-7,1,-22*,-5,-5.6
CC(=O)c1ccccc1OCCOCCOCCOc1ccccc1C(C)=O,-2,1,-7,-1,-22*,-5.6,?
COc1ccc(-c2nc3c(C)cc(Br)cn3c2Cc2ccc(C)cc2)cc1OC,9,-1,-24,-8,-6.1*,·,?
Cc1ccc(S(=O)(=O)N(C)C[C@H]2Oc3ccc(NS(=O)(=O)c4c(C)noc4C)cc3C(=O)N([C@@H](C)CO)C[C@H]2C)cc1,2,-2,4,0,1,·,·
O=C(NCCC1=CCCCC1)c1ccc(Cl)c(S(=O)(=O)Nc2ccccc2)c1,-2,8,-10,-3,-20*,-13,·
Cc1ccccc1SCC(=O)OCC(=O)Nc1sccc1C(N)=O,·,·,-35,·,-29*,-8.3,-0.1
CN(C)S(=O)(=O)c1ccc(Cl)c(C(=O)OCC(=O)NC(=O)c2cccn2C)c1,·,·,-16,·,-21*,-11,-14
CC1(C(=O)NS(=O)(=O)c2ccc(C#N)cc2)CCN1C(=O)C1(c2ccc(Cl)cc2)CCC1 (stereo not given),-2,2,-6,-5,-9,·,·
CCCC#Cc1ccc2c(c1)O[C@@H](CN(C)C(=O)c1cnccn1)[C@@H](C)CN([C@@H](C)CO)S2(=O)=O,-3,-3,2,1,4,·,·
Cc1cc(NC(=O)c2cccc(Oc3ccccc3)c2)n[nH]1,·,·,-17,·,-22*,·,?
Cc1cc(SCC(=O)OCC(=O)NCC2CCCO2)c(C)cc1Br (stereo not given),·,·,-6,·,-25*,-17,·
SMILES,PglD inh,Cneo AK release,RAD52 inh,RAD54 inh,Ecoli rRNA inh,AID977621,AID977628
COc1ccc2nc(-c3cccc(N)c3)[nH]c2c1,-5,-8,·,16,·,·,·
CC(=O)N(C)C[C@@H]1Oc2c(cccc2N(C)C)C(=O)N(C)C[C@H]1C,·,·,·,·,1,·,·
Cc1ccc(C(=O)OCC(=O)c2c[nH]c3ccccc23)cc1NC(=O)c1ccco1,·,·,-13,·,-20*,·,?
COC(=O)c1ccc2nc(-c3ccc(OC)c(OC)c3)c(Cc3ccc(C)cc3)n2c1,-5,0,-33,-4,-15*,-19,·
CC(=O)NC(=S)Nc1cccc2c(C)cc(C)nc12,·,·,-17,·,11,·,·
COCC(=O)N1[C@H](C#N)[C@@H](c2ccccc2-c2ccccc2F)[C@@H]1CO,·,·,-2,·,-1,·,·
COc1ccc2c3c(n(C)c2c1)[C@@H](CO)N(Cc1ccccc1F)CC31CN(C(=O)C2CCCC2)C1,·,·,-5,·,-7,·,·
Cn1cccc1C(=O)NC(=O)COC(=O)c1cc([N+](=O)[O-])ccc1Cl,·,·,-4,·,20,·,·
CC(=O)N1C[C@@H]2C(c3ccccc3)[C@H](C1)N2S(C)(=O)=O (stereo not given in full),·,·,·,·,1,·,·
COCc1c(C#N)c(NCCc2ccccc2)nc(C)c1[N+](=O)[O-],·,·,5,·,7,·,·
COc1ccc(CNC(=O)c2cc3c(s2)CN(Cc2ccccc2)C3)cc1,·,·,-23,·,-22*,-20,·
O=c1c2ccccc2nc(SCc2ccccc2)n1CC1CCCO1 (stereo not given),·,·,-2,·,-21*,-12,-18
Cc1cccc(S(=O)(=O)Nc2ccc(-c3cn4ccccc4n3)cc2)c1,-6,-2,-27,-1,-32*,?,·
O=C(Cc1c(F)cccc1Cl)N(Cc1ccccc1)c1ccccn1,·,·,6,·,-21*,5,-5.9
